From PubChem
TRPC6 act – activators of mouse TRPC6 channel | Q61143 | HEK293-TRPC6 membrane potential dye fluorescence; active compounds read high | B-score at 10 µM | actives 0.13% (n = 310,000) | AID 2550;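 active = B-score of the integrated fluorescence ratio above library mean plus 3 SD, and starting fluorescence ratio within library mean plus 5 SD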;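 note: higher score means more depolarization so channel activation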
TRPC4 potent – allosterically enhances the mouse TRPC4 cation channel | B-score at 10 µM | Q9QUQ5 | actives 0.42% (n = 310,000) | AID 2227 | HEK293 TRPC4beta/mu-opioid, DAMGO EC20, Fluo-4 Ca2+ flux; active compounds read high;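 active = B-score of calcium response area above 5 SD of library B-scores, with initial fluorescence ratio within 5 SD of library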;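 note: B-score of integrated fluorescence ratio over time as area under calcium response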
Target sequence (Q9QUQ5 whole entry, looked up): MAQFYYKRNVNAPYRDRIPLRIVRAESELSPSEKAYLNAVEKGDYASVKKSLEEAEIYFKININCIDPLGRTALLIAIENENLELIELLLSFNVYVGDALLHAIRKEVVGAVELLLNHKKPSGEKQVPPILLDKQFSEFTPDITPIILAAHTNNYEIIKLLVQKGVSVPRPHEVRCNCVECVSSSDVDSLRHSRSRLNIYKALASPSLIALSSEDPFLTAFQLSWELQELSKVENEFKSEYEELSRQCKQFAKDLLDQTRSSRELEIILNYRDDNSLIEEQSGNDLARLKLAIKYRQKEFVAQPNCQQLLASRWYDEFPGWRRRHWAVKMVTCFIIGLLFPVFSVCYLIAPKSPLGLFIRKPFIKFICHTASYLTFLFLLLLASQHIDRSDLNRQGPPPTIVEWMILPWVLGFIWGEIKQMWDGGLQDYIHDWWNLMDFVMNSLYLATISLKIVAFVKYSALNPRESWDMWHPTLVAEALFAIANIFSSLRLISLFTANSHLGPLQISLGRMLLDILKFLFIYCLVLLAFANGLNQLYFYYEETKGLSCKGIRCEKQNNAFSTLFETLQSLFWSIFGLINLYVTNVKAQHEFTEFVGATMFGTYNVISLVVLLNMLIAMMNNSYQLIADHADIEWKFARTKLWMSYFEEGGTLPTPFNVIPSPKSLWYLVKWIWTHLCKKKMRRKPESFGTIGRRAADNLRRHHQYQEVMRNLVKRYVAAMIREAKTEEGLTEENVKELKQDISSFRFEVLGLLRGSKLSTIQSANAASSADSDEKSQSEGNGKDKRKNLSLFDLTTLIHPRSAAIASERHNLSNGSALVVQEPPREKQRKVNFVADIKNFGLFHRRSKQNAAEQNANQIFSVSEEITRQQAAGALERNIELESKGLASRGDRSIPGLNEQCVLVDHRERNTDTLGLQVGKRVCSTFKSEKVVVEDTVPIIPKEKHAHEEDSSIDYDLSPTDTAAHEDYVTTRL
TRPC6 inh – mouse TRPC6 channel inhibition; AID 2553; Q61143; B-score at 10 µM; actives 1.1% (n = 310,000); HEK293-TRPC6, membrane potential dye, ACh-evoked depolarization; active compounds read low;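 active = B-score under library mean minus 3 SD, initial fluorescence not abnormally high, positive integrated signal ratio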;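 note: B-score derived from integrated fluorescence ratio over the kinetic read; more negative B-score means stronger inhibition of depolarization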
TRPC4 inh – inhibitors of mouse TRPC4 channel; Q9QUQ5; HEK293 TRPC4beta/mu-opioid, DAMGO-evoked Fluo4 calcium flux; active compounds read low; B-score at 10 µM; actives 0.39% (n = 300,000); AID 2247;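 active = B-score over 3 SD under the library average, no early fluorescence shift, positive overall ratio signal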
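test system = HEK293 cells with stable TRPC4beta plus mu-opioid receptor expression | detection = Fluo4 Ca2+ flux fluorescence | read-out = integrated fluorescence ratio relative to baseline, converted to per-well B score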
TRPC4 act – activators of mouse TRPC4 channel; B-score at 10 µM; actives 0.49% (n = 310,000); HEK293 TRPC4beta/mu-opioid, Fluo4 calcium fluorescence; active compounds read high;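 active = B-score above 5 SD of library B-scores, and initial fluorescence ratio not above library mean plus 5 SD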;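 note: positive B-score marks a calcium rise read as TRPC4 activation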
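Assay system: HEK293 stable line with TRPC4beta plus mu-opioid receptor. Times: dye 45 min RT, read 110 s. Measured by: kinetic Fluo4 calcium fluorescence. Measure: B score of integrated ratio. Controls: assay buffer as low control, maximal DAMGO as high control.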
TRPC4 spec 2 – second selectivity test of TRPC6 inhibitors: effect on mouse TRPC4 | inhibition, % at 10 µM | shares compounds with TRPC6 inh | actives 42% (n = 920) | HEK293 TRPC4/MOR, membrane potential dye fluorescence; channel activated by saturating DAMGO dose;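 active = compounds whose fluorescence signal differed from control wells by over 3 SD, either direction, in both duplicate plates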
TRPC4 spec – selectivity of TRPC6 inhibitors: effect on mouse TRPC4; shares compounds with TRPC6 inh; AID 2777; actives 61% (n = 920); HEK293 TRPC4/mu-opioid, membrane potential fluorescence; activity change, negative = inhibition, % at 10 µM;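 active = rise or fall in signal beyond 3 SD of buffer-only wells in both replicate plates, either sign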;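 note: integrated kinetic ratio of fluorescence range over baseline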
HEK293 MPD ctr 2-1 – second counter-screen for TRPC6 inhibitors: parental HEK293 cells | AID 2779 | parental HEK293 membrane potential dye fluorescence; maximal acetylcholine challenge after compound addition | actives 31% (n = 920) | signal change vs control, % at 10 µM | shares compounds with TRPC6 inh;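 active = membrane potential signal moving either way by over 3 SD of the maximum-effect control, in both duplicate plates, meaning non-specific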
HEK293 MPD ctr-1 – parental HEK293 nonspecific activity of TRPC6 inhibitors; shares compounds with TRPC6 inh; actives 60% (n = 920); AID 2780; parental HEK293 membrane potential dye fluorescence; membrane potential signal change, % at 10 µM;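 active = membrane potential signal shifting up or down by more than 3 SD of buffer-only wells, on both duplicate plates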
HEK293 MPD ctr-2 – parental HEK293 nonspecific activity of TRPC6 modulators; shares compounds with TRPC6 inh; membrane potential dye fluorescence; membrane potential signal change, % at 10 µM; actives 51% (n = 2,400); AID 488924;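 active = membrane potential signal moves up or down beyond 5 SD from buffer-only wells, on both duplicate plates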
HEK293 MPD ctr 2-2 – parental HEK293 nonspecific activity of TRPC6 modulators, second screen; shares compounds with TRPC6 inh; membrane potential dye fluorescence; after compound, maximal acetylcholine stimulation; inhibition, % at 10 µM; actives 14% (n = 2,400); AID 488926;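 active = membrane potential signal drops by more than 5 SD from the mean control signal, in both duplicate plates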;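 note: plate controls were acetylcholine ECmax control wells for no effect and buffer only wells for full effect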
TRPC4/MOR mod – selectivity of TRPC6 modulators against mouse TRPC4. shares compounds with TRPC6 inh. HEK293 TRPC4/mu-opioid, membrane potential fluorescence. percent change from control (negative = decrease, positive = increase), % at 10 µM. actives 69% (n = 2,400). AID 488927;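 active = membrane potential signal moved up or down beyond 5 SD of buffer control wells, in both duplicate plates, actives on both sides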;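 note: plate controls were assay buffer wells for no effect and DAMGO maximal-effect wells for full effect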
TRPC4 ctr inh 2 – second check of whether TRPC6 modulators also affect mouse TRPC4; shares compounds with TRPC6 inh; HEK293 TRPC4/mu-opioid, membrane potential dye fluorescence; stimulated with maximal-effect DAMGO; AID 488928; actives 55% (n = 2,400); inhibition, % at 10 µM;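 active = drop in membrane potential signal beyond 5 SD of the control wells in both duplicate plates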;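 note: TRPC4 counter screen for TRPC6 hits run under conditions tuned for TRPC6 not TRPC4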
TRPC6 block conf – confirmation of mouse TRPC6 inhibitors; shares compounds with TRPC6 inh; HEK293-TRPC6, membrane potential dye, ACh-evoked depolarization; inhibition, % at 10 µM; actives 43% (n = 3,300);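 active = fluorescence ratio falls more than 5 SD below the full-stimulation control mean, in both duplicate runs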;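 note: integrated fluorescence ratio of peak minus minimum over baseline after agonist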
TRPC6 act confirm – confirmation of mouse TRPC6 activators; shares compounds with TRPC6 inh; HEK293-TRPC6 membrane potential dye fluorescence, FDSS; activation, % at 10 µM; actives 11% (n = 2,800); AID 488961;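 active = ratio signal rise beyond 5 SD above unstimulated control wells' mean, seen in both duplicate runs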;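 note: plate controls were buffer EC0 wells for no effect and acetylcholine ECmax response for full effect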
* = called active by the depositor; i = inactive; . = no result shown. In the library only some 2.3% were active in any assay of this set; here they are far more common.

SMILES | TRPC6 act | TRPC4 potent | TRPC6 inh | TRPC4 inh | TRPC4 act | HEK293 MPD ctr-2 | HEK293 MPD ctr 2-2 | TRPC4/MOR mod | TRPC4 ctr inh 2 | TRPC6 block conf | TRPC6 act confirm | others
COc1cnc(-c2ccccn2)nc1N(C)c1ccccc1 | i | i | -5.87* | i | i | -59.0%* | i | i | 28.0%* | i | i
COc1cc(/C=C2\C(=N)N3N=CSC3=NC2=O)ccc1OS(=O)(=O)c1ccccc1 | i | i | i | i | i | . | . | . | . | . | .
CN1CCc2c(sc3c2c(=O)n(-c2ccc(Cl)cc2)c2nncn32)C1 | i | i | -5.14* | i | i | -105.5%* | i | -21.0%* | i | i | i
CCc1cc(=O)oc2cc(C)cc(OC(C)C(=O)NCCCN3CCCC3=O)c12 (stereo unspecified) | i | i | i | i | i | . | . | . | . | . | .
COCC(=O)Nc1ccc2c(c1)OCC(=O)N2Cc1ccc(C)cc1 | i | i | i | i | i | . | . | . | . | . | .
O=C1c2cccc3cccc(c23)C(=O)N1CC1CCN(CC(O)COc2ccc3ccccc3c2)CC1 (stereo unspecified) | i | i | i | i | i | . | . | . | . | . | .
O=Cc1cc(Cl)ccc1OCCN1CCC(Cc2ccccc2)CC1 | i | i | i | i | i | . | . | . | . | . | .
CCC1CCCCN1CCCNC(=O)c1ccc2c(c1)N(Cc1c(F)cccc1Cl)C(=O)CS2 (stereo unspecified) | i | i | -6.46* | i | i | i | i | -17.0%* | 82.5%* | 77.5%* | i
CCOC(=O)c1ccc2[nH]cc(C(C)=O)c(=O)c2c1 | i | i | -7.47* | i | i | . | . | . | . | i | i | TRPC4 spec 2=i;TRPC4 spec=-25.6%*;HEK293 MPD ctr 2-1=i;HEK293 MPD ctr-1=-422.5%*
CN(C)CCCNc1ccc(-c2nn(C)c(=O)c3ccccc23)cc1[N+](=O)[O-] | i | i | -7.92* | i | i | . | . | . | . | i | i | TRPC4 spec 2=44.0%*;TRPC4 spec=-26.2%*;HEK293 MPD ctr 2-1=i;HEK293 MPD ctr-1=-243.5%*
CCc1ccc(-c2cc(C)no2)cc1S(=O)(=O)N1CCN(c2ccc(F)cc2)CC1 | i | i | i | i | i | . | . | . | . | . | .
c1cnc2c(C3NCCc4c3[nH]c3ccccc43)cccc2c1 (stereo unspecified) | i | i | -6.6* | i | i | i | i | i | 71.5%* | 49.5%* | i
Oc1ccc(-c2[nH]ncc2-c2ccc(Br)cc2)c(O)c1 | i | i | -5.27* | i | i | -72.0%* | i | -16.5%* | 68.0%* | 50.0%* | i
COc1cc(C2C(C#N)=C(N)Oc3cc(N(C)C)ccc32)cc2c1OCO2 (stereo unspecified) | 11.6* | i | i | i | 64* | 256.0%* | i | 53.0%* | i | i | 62.0%*
Fc1ccc(N2CCN(C3=Nc4cccc5cccc3c45)CC2)cc1 | i | i | -8.78* | i | i | -80.5%* | i | -38.5%* | 73.5%* | 68.0%* | i
COCCSc1ccccc1C(=O)N1CCN(c2ccccc2)CC1 | i | i | i | i | i | . | . | . | . | . | .
CCCCN(C)CCNC(=O)c1nn(-c2ccc(OC)cc2)c(=O)c2c1c1ccccc1n2C | i | i | -5.72* | i | i | i | i | -16.5%* | 67.5%* | i | i
O=C(O)CSCC(=O)N(Cc1ccccc1)c1nc(-c2ccccc2)c(-c2ccccc2)s1 | i | i | i | i | i | . | . | . | . | . | .
O=S1(=O)CC(O)C(NCCO)C1 (stereo unspecified) | i | i | i | i | i | . | . | . | . | . | .
CN(C(=O)Cn1nnc(-c2ccccc2)n1)C1CCS(=O)(=O)C1 (stereo unspecified) | i | i | i | i | i | . | . | . | . | . | .
CCc1ccccc1NS(=O)(=O)c1ccc2[nH]cc(C(=O)NCc3ccco3)c(=O)c2c1 | i | i | -5* | i | i | i | i | i | i | i | i
CCN(CC)CCCNc1oc(-c2ccc(OC)c(OC)c2)nc1C#N | i | i | -6.38* | i | i | i | i | i | i | 46.5%* | i
CCN(CC)CCCNC(=O)c1cc(-c2ccc(Cl)c(Cl)c2)on1 | i | i | -6.44* | i | i | 149.0%* | i | 25.5%* | 54.0%* | i | .
COC(=O)c1ccc(-c2noc(CN(Cc3nccn3C)C(C)C)n2)cc1 | i | i | -5.08* | i | i | i | i | i | i | i | i
CC(=O)Nc1sc(N/N=C/c2ccc(C)cc2)nc1-c1ccc(C)cc1 | i | i | i | i | i | . | . | . | . | . | .
NC1=NC2(CCCCC2)n2c(nc3ccccc32)N1 | i | i | i | i | i | . | . | . | . | . | .
COc1ccccc1-c1nc(C#N)c(NCc2ccc(F)cc2)o1 | i | i | i | i | i | . | . | . | . | . | .
COCCN(C(=O)Nc1ccc(OC)cc1)c1nc2ccccc2s1 | i | i | i | i | i | . | . | . | . | . | .
COc1ccc(C)cc1S(=O)(=O)N(CC(=O)N1CCCC1)c1ccccc1 | i | i | i | i | i | . | . | . | . | . | .
